Data as given in ChEMBL document CHEMBL1150837, “New sesquiterpene derivatives from the sponge Dysidea species with a selective inhibitor profile against human phospholipase A2 and other leukocyte functions” (J Nat Prod, 2001).
Calls of active or inactive are those of the source. No cut-off for these calls is given here.

How the values were obtained:
[1] = biological target: T1, Cytosolic phospholipase A2 (Mus musculus) (UniProt P47713); test: Inhibition of group 4 cytosolic phospholipase A2 in mouse RAW264.7 cells; assay type: cell-based
T1 sequence (whole entry): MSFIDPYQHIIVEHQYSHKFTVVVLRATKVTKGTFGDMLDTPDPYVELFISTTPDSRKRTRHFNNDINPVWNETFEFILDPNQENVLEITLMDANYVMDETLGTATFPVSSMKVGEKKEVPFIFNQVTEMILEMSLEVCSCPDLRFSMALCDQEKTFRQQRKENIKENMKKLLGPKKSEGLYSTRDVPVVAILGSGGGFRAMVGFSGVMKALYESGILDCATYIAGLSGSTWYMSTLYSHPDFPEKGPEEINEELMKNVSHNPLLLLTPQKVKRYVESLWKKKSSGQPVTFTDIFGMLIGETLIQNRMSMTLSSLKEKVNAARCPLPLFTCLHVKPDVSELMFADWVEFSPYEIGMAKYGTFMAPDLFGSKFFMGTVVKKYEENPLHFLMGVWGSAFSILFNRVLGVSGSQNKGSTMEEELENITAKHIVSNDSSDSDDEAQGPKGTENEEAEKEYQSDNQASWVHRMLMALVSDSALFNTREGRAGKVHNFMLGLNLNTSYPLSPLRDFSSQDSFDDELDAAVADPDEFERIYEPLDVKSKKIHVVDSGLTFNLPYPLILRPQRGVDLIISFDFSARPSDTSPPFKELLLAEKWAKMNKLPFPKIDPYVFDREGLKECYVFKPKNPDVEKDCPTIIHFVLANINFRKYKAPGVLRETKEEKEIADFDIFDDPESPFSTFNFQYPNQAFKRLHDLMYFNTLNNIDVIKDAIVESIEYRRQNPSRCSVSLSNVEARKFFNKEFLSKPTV
Procedure, shortened: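 Enzyme source was cytosolic fractions of RAW 264.7 cells. Substrate was 1-palmitoyl-2-[14C]arachidonyl-PC (2 × 10^6 cpm). Compounds were added in methanol (final <1%) just before the enzyme. After 60 min at 37 °C, the reaction was stopped with isopropanol/heptane/0.5 M H2SO4 and extracted into hexane with silica gel. Released arachidonate was counted.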

[2] = Cytotoxicity against human neutrophils up to 10 uM after 16 to 40 hrs by MTT assay; assay type: cell-based; conditions: neutrophil
Procedure, shortened: (§1)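 Cytotoxicity measured on purified human neutrophils as mitochondrial-dependent reduction of MTT to formazan; compounds tested up to 10 µM, reported as % inhibition of viability. Mean ± SEM, n = 6.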

[3] = biological target: T2, Phospholipase A2, membrane associated (Homo sapiens, UniProt P14555); test: Inhibition of human synovial recombinant group 2 secretory phospholipase A2 by liquid scintillation counting
T2 sequence (P14555 whole entry): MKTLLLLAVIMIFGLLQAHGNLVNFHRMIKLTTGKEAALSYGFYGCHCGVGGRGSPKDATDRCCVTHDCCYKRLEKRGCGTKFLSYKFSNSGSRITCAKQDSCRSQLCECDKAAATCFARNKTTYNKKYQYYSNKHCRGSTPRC
Procedure, shortened: (§2)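 Substrate was E. coli CECT 101 membranes labelled with [3H]oleic acid and autoclaved. Enzyme in 100 mM Tris-HCl/1 mM CaCl2, pH 7.5, was preincubated 5 min at 37 °C with compound or vehicle, then incubated 15 min with membranes. The reaction was stopped with ice-cold BSA (final 0.07%) and centrifuged, and supernatant radioactivity was counted. IC50 from ≥4 concentrations; n = 6.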

[4] = biological target: T3, Phospholipase A2, membrane associated (Homo sapiens) (UniProt P14555); test: Inhibition of human synovial recombinant group 2 secretory phospholipase A2 at 10 uM by liquid scintillation counting; procedure, shortened: as §2
T3 sequence (whole entry): T2 sequence (P14555 whole entry)

[5] = tested on: Neutrophil; test: Inhibition of cytochalasin B and fMLP-stimulated human neutrophil degranulation assessed as inhibition of elastase release at 10 uM preincubated for 5 mins before cytochalasin B and fMLP challenge measured after 20 mins by microtiter plate assay; assay type: functional
Procedure, shortened: (§3)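 Neutrophils (2.5 × 10^6/mL) preincubated 5 min with compound or vehicle, then stimulated 10 min at 37 °C with cytochalasin B (10 µM) + FMLP (10 nM). Supernatants incubated 20 min at 37 °C with Boc-L-alanine p-nitrophenyl ester (200 µM); p-nitrophenol read at 414 nm. IC50 from ≥4 concentrations, n = 6.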

[6] = biological target: Phospholipase A2, major isoenzyme (Sus scrofa) (UniProt P00592); test: Inhibition of pig pancreatic group 1 secretory phospholipase A2 at 10 uM by liquid scintillation counting; procedure, shortened: as §2
[7] = tested on: Neutrophil; test: Inhibition of cytochalasin B and fMLP-stimulated human neutrophil degranulation assessed as inhibition of elastase release preincubated for 5 mins before cytochalasin B and fMLP challenge measured after 20 mins by microtiter plate assay; assay type: functional, cell-based; procedure, shortened: as §3
[8] = tested on: Neutrophil; test: Inhibition of TPA-induced chemiluminescence response in human neutrophils at 10 uM after 7 mins; assay type: functional
Procedure, shortened: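 Neutrophils (2.5 × 10^6/mL) mixed with luminol (40 µM) and stimulated with 1 µM TPA; chemiluminescence read at 7 min, the time of maximal production. % inhibition at 10 µM; mean ± SEM, n = 6.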

[9] = biological target: T4, Phospholipase A2 (Apis mellifera) (UniProt P00630); test: Inhibition of bee venom group 3 secretory phospholipase A2 at 10 uM by liquid scintillation counting
T4 sequence (whole entry): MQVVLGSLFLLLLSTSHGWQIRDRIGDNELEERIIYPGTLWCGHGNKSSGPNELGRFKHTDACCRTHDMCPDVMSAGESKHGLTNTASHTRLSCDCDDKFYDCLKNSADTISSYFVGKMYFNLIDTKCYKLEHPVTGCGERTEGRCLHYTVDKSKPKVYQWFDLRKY
Procedure, shortened: (§4)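 Enzyme diluted in 100 mM Tris-HCl, 1 mM CaCl2, pH 7.5, preincubated 5 min at 37 °C with compound or vehicle. Substrate was autoclaved E. coli CECT 101 membranes labelled with [3H]oleic acid. Reaction ran 15 min, stopped with ice-cold BSA (0.07% w/v final), spun 1200g 10 min at 4 °C, supernatant counted. IC50 from ≥4 concentrations; mean ± SEM, n = 6.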

[10] = Cytotoxicity against human neutrophils assessed as inhibition of cell viability at 10 uM after 16 to 40 hrs by MTT assay; assay type: cell-based, Neutrophil; conditions: read-out: INH; procedure, shortened: as §1
[11] = biological target: Acidic phospholipase A2 2 (Naja naja) (UniProt P15445); test: Inhibition of Naja naja venom group 1 secretory phospholipase A2 at 10 uM by liquid scintillation counting; procedure, shortened: as §4
[12] = biological target: T1, Cytosolic phospholipase A2 (Mus musculus); test: Inhibition of group 4 cytosolic phospholipase A2 in mouse RAW264.7 cells at 10 uM; assay type: cell-based
Procedure, shortened: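 Enzyme was the cytosolic fraction of RAW 264.7 macrophages. Substrate 1-palmitoyl-2-[14C]arachidonyl-sn-glycero-3-phosphocholine. Compound added in methanol (<1% final) just before the enzyme. Incubation 60 min at 37 °C, stopped with isopropanol-heptane-H2SO4. Released arachidonate extracted into hexane, cleaned on silica gel and counted. Mean ± SEM, n = 6.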

[13] = biological target: Phospholipase A2, major isoenzyme (Sus scrofa, UniProt P00592); test: Inhibition of pig pancreatic group 1 secretory phospholipase A2 by liquid scintillation counting; procedure, shortened: as §2
[14] = biological target: T5, Phospholipase A2 (Apis mellifera, UniProt P00630); test: Inhibition of bee venom group 3 secretory phospholipase A2 by liquid scintillation counting; procedure, shortened: as §4
T5 sequence (P00630 whole entry): T4 sequence (whole entry)

[15] = Homo sapiens, Neutrophil, read-out: IC50

Sequence of Acidic phospholipase A2 2 (Naja naja) (P15445 whole entry): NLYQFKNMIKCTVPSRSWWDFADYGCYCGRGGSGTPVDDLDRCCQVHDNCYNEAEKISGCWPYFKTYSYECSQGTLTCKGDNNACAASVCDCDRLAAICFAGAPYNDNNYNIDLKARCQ
Sequence of Phospholipase A2, major isoenzyme (Sus scrofa) (P00592 23-146 limits assumed): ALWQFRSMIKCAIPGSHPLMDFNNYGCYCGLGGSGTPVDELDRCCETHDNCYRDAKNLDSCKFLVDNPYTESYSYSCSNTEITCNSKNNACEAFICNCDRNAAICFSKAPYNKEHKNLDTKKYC
Sequence of Phospholipase A2, major isoenzyme (P00592 whole entry): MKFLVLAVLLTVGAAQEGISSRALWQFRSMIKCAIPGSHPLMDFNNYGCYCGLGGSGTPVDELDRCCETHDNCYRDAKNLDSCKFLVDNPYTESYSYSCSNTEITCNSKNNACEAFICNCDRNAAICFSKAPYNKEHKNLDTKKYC

Structure (SMILES)	inhibition [1]	Activity [2]	IC50 [3]	inhibition [4]	inhibition at 10 µM [5]	inhibition [6]	IC50 [7, 15]	IC50 ([7]; neutrophil)	inhibition at 10 µM [8]	inhibition [9]	cytotoxicity at 10 µM [10]	inhibition [11]	inhibition [12]	IC50 [13]	IC50 [14]
COC(=O)[C@@]1(O)C=C(OC)C(=O)[C@H]1C[C@@]1(C)CC[C@]2(C)C(C)=CCC[C@H]2[C@H]1C [DYSIDENONE B]	inactive	Non-toxic	–	–	–	–	–	–	–	–	–	–	–	–	–
CC1=CCC[C@H]2[C@@H](C)[C@@](C)(CC3=C(O)C(=O)C=C(NCCS(=O)(=O)O)C3=O)CC[C@]12C [DYSIDINE]	inactive	Non-toxic	2000 nM	73.8%	90.7%	1.2%	1300 nM	Dose-dependent effect	44.4%	33.4%	0.3%	0.7%	–	–	–
COC(=O)[C@]1(O)C=C(OC)C(=O)[C@@H]1C[C@@]1(C)CC[C@]2(C)C(C)=CCC[C@H]2[C@H]1C [DYSIDENONE A]	inactive	Non-toxic	–	–	–	–	–	–	–	–	–	–	–	–	–
CC1=C(CC/C(C)=C/CCC2=CC[C@H](C3=CC(=O)O[C@H]3O)O[C@H]2O)C(C)(C)CCC1	–	–	–	–	–	–	–	–	–	–	–	17%	44.6%	–	–
COC1=CC(=O)C(O)=C(C[C@@]2(C)CC[C@]3(C)C(C)=CCC[C@H]3[C@H]2C)C1=O [BOLINAQUINONE]	inactive	–	200 nM	100%	68.1%	86.4%	5200 nM	–	40.1%	99.1%	14%	26%	–	400 nM	100 nM
